Active and inactive are the calls of the source.
Experiments:
Mus musculus [1] = test: Neurotoxicity in CF1 albino mouse at 100 mg/kg, ip after 4 hrs by rotarod test; assay type: toxicity, organism-based; conditions: in vivo
In short: (§1)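 Rotarod neurotoxicity in male albino CF-1 mice dosed ip with compound suspended in 0.5% methylcellulose. Animal placed on a 1 inch diameter knurled plastic rod rotating at 6 rpm. Neurotoxicity scored when the animal falls off three times within 1 min. Readout is number of animals toxic/number tested at the stated time after dosing. TD50 with 95% confidence interval from the quantitative study.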

Mus musculus [2] = test: Anticonvulsant activity in CF1 albino mouse assessed as protection against subcutaneous pentetrazole-induced seizure at 30 mg/kg, ip after 0.5 hrs; assay type: functional, organism-based
In short: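 Male CF-1 mice, ip in 0.5% methylcellulose; pentetrazole at CD97 (85 mg/kg) injected subcutaneously in a loose fold of neck skin. Observed 30 min; absence of even a threshold seizure (single clonic spasm lasting at least 5 s) counted as protection. Scored protected/tested, or ED50.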

Mus musculus [3] = test: Anticonvulsant activity in CF1 albino mouse assessed as protection against maximal electroshock-induced seizure at 100 mg/kg, ip after 0.5 hrs; assay type: functional, organism-based
In short: (§2)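 Male CF-1 mice dosed ip as suspension in 0.5% methylcellulose. Corneal electrodes deliver 60 Hz alternating current, 50 mA for […], after a drop of 0.5% tetracaine HCl in 0.9% NaCl per eye. Protection means abolition of hindlimb tonic extension; scored as protected/tested, or ED50 with 95% confidence interval.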

Rattus norvegicus [4] = test: Neurotoxicity in Sprague-Dawley rat at 30 mg/kg, ip after 0.25 hrs by rotarod test; assay type: toxicity, organism-based; conditions: in vivo
In short: (§3)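 Male Sprague–Dawley rats given compound ip as a suspension in 0.5% methylcellulose, groups of four. Rotarod: 1 inch knurled rod at 6 rpm; three falls within 1 min counts as neurotoxic. Scored as number toxic/number tested at pretreatment times between 0.25 and 4 h, or at the stated time.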

Mus musculus [5] = test: Neurotoxicity in CF1 albino mouse assessed as unable to grasp rotarod and death at 300 mg/kg, ip after 0.5 hrs by rotarod test; assay type: toxicity, organism-based; conditions: in vivo
In short: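 Male albino CF-1 mice dosed ip with compound suspended in 0.5% methylcellulose, then placed on a 1-inch knurled plastic rod turning at 6 rpm. A fall three times within 1 min counted as neurotoxicity. Observations were made at 0.5 h and 4 h after dosing. Result given as animals showing toxicity per animals tested, with the kind of toxicity recorded.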

Mus musculus [6] = test: Neurotoxicity in CF1 albino mouse at 60 mg/kg, ip after 1 to 4 hrs by rotarod test; assay type: toxicity, organism-based; conditions: in vivo; in short: as §1
Rattus norvegicus [7] = test: Anticonvulsant activity in Sprague-Dawley rat assessed as protection against maximal electroshock-induced seizure at 30 mg/kg, po; assay type: functional
Rattus norvegicus [8] = test: Neurotoxicity in ip dosed Sprague-Dawley rat after 0.5 hrs by rotarod test; assay type: toxicity, organism-based; conditions: in vivo
Mus musculus [9] = test: Neurotoxicity in ip dosed CF1 albino mouse after 0.5 hrs by rotarod test; assay type: toxicity, organism-based; conditions: in vivo; in short: as §1
Mus musculus [10] = test: Anticonvulsant activity in CF1 albino mouse assessed as protection against maximal electroshock-induced seizure at 30 mg/kg, ip after 0.5 hrs; assay type: functional, organism-based; in short: as §2
Mus musculus [11] = test: Neurotoxicity in CF1 albino mouse at 300 mg/kg, ip after 4 hrs by rotarod test; assay type: toxicity, organism-based; conditions: in vivo; in short: as §1
Rattus norvegicus [12] = test: Anticonvulsant activity in ip dosed Sprague-Dawley rat assessed as protection against subcutaneous pentetrazole-induced seizure after 0.5 hrs; assay type: functional
Rattus norvegicus [13] = test: Neurotoxicity in Sprague-Dawley rat at 30 mg/kg, ip after 2 hrs by rotarod test; assay type: toxicity, organism-based; conditions: in vivo; in short: as §3
Mus musculus [14] = test: Analgesic activity in mouse assessed as inhibition of formalin-induced paw licking behavior at 16 mg/kg, ip after 0.25 hrs; assay type: functional, organism-based
In short: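 Male albino mice, ip in 0.5% methylcellulose; 0.5% formalin injected sub-dermally into right hindpaw plantar surface 0.25 h after dosing. Paw licking observed for the first 2 min of each 5-min epoch up to 40 min after dosing; cumulative licking duration compared with vehicle-pretreated group, acute and inflammatory phases.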

Question: What does the source list for CC1CCCN(CCCCCCCOc2ccc(Cl)cc2)C1.O=C(O)C(=O)O (centres undefined)?
Answer: Activity (Mus musculus [1]): Non-toxic; Activity (Mus musculus [2]): inactive; Activity (Mus musculus [3]): Active; Activity (Rattus norvegicus [4]): Non-toxic; Activity (Mus musculus [5]): Toxic; Activity (Mus musculus [6]): Non-toxic; Activity (Rattus norvegicus [7]): 25%; ED50 (Rattus norvegicus [8]): 50.35 mg/kg; ED50 (Mus musculus [9]): 5.35 mg/kg; Activity (Mus musculus [10]): Active; Activity (Mus musculus [11]): Non-toxic; ED50 (Rattus norvegicus [12]): > 50 mg/kg; Activity (Rattus norvegicus [13]): Non-toxic; Activity (Mus musculus [14]): inactive
